Measured values reported in ChEMBL document CHEMBL1125211, “Design and synthesis of HIV protease inhibitors. Variations of the carboxy terminus of the HIV protease inhibitor L-682,679” (J Med Chem, 1991).
Values after ≈ are worked out from the molar mass of the structure shown.

Tests used:
[1] = target: T1, Human immunodeficiency virus type 1 protease (Human immunodeficiency virus 1, UniProt Q72874); assay: Inhibitory activity against HIV protease in peptide cleavage assay
In short: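 HIV-1 protease peptide-substrate cleavage assay. Inhibitor dissolved in DMSO and added to the enzyme mixture at the required concentrations. Extent of substrate cleavage determined by HPLC. IC50 calculated from cleavage extent.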

[2] = target: T1, Human immunodeficiency virus type 1 protease; assay: Inhibitory activity against HIV Protease in peptide cleavage assay
In short: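 HIV-1 protease substrate cleavage assay. Inhibitor was dissolved in DMSO and added to the enzyme mixture at the required concentrations. Substrate cleavage was measured by HPLC, and IC50 was calculated from the extent of cleavage.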

[3] = test system: H9; assay: Ability to inhibit HIV-1 infection in H9 human T-lymphoid cells; assay type: functional; settings: read-out: MIC100
In short: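 HIV-1 spread in culture of H9 human T-lymphoid cells, tested at concentrations up to 12 μM. Value reported as MIC100, the minimum concentration giving 100% inhibition of viral spread.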

Row | SMILES | IC50 [1] [nM] | IC50 [2] [nM] | MIC [3] [µM]
1 | CC(C)[C@H](NC(=O)[C@H](Cc1ccccc1)C[C@H](O)[C@H](Cc1ccccc1)NC(=O)OC(C)(C)C)C(=O)NCCO | 0.44 |  | 
2 | CC(C)(C)OC(=O)N[C@@H](Cc1ccccc1)[C@@H](O)C[C@@H](Cc1ccccc1)C(=O)N[C@@H](Cc1cc2ccccc2[nH]1)C(N)=O | 60 |  | 
3 | CC(C)(C)OC(=O)N[C@@H](Cc1ccccc1)[C@@H](O)C[C@@H](Cc1ccccc1)C(=O)N[C@@H](CC1CCCCC1)C(N)=O |  | 64 | 
4 | CC(C)[C@H](NC(=O)[C@H](Cc1ccccc1)C[C@H](O)[C@H](Cc1ccccc1)NC(=O)OC(C)(C)C)C(=O)NCc1ccccn1 | 0.75 |  | 
5 | CC(C)(C)OC(=O)N[C@@H](Cc1ccccc1)[C@@H](O)C[C@@H](Cc1ccccc1)C(=O)N[C@@H](Cc1ncc[nH]1)C(N)=O | 770 |  | 
6 | CC(C)[C@H](NC(=O)[C@H](Cc1ccccc1)C[C@H](O)[C@H](Cc1ccccc1)NC(=O)OC(C)(C)C)C(=O)NCc1ccncc1 | 0.62 |  | 0.4 (≈ 0.241 µg/mL)
7 | CC(C)(C)OC(=O)N[C@@H](Cc1ccccc1)[C@@H](O)C[C@@H](Cc1ccccc1)C(=O)N[C@H](C(N)=O)C1CCCCC1 |  | 5.2 | 
8 | CC(C)[C@H](NC(=O)[C@H](Cc1ccccc1)C[C@H](O)[C@H](Cc1ccccc1)NC(=O)OC(C)(C)C)C(=O)NCC(O)CN1CCOCC1 (some centres undefined) | 0.88 |  | 
9 | CC(C)C[C@H](NC(=O)[C@H](Cc1ccccc1)C[C@H](O)[C@H](Cc1ccccc1)NC(=O)OC(C)(C)C)C(=O)NCCCN(C)C | 23 |  | 
10 | CC(C)C[C@H](NC(=O)[C@H](Cc1ccccc1)C[C@H](O)[C@H](Cc1ccccc1)NC(=O)OC(C)(C)C)C(=O)NCCc1ccccc1 | 15 |  | 
11 | CCC(C)[C@H](NC(=O)[C@H](Cc1ccccc1)C[C@H](O)[C@H](Cc1ccccc1)NC(=O)OC(C)(C)C)C(=O)NCc1ncc[nH]1 (some centres undefined) | 0.88 |  | 
12 | CC(C)[C@H](NC(=O)[C@H](Cc1ccccc1)C[C@H](O)[C@H](Cc1ccccc1)NC(=O)OC(C)(C)C)C(=O)NCC(O)CO (some centres undefined) | 0.05 |  | 1.5 (≈ 0.879 µg/mL)
13 | CC(C)C[C@H](NC(=O)[C@H](Cc1ccccc1)C[C@H](O)[C@H](Cc1ccccc1)NC(=O)OC(C)(C)C)C(=O)NCc1ccccc1 |  | 1.4 | 3 (≈ 1.85 µg/mL)
14 | CC(C)[C@H](NC(=O)[C@H](Cc1ccccc1)C[C@H](O)[C@H](Cc1ccccc1)NC(=O)OC(C)(C)C)C(=O)NCCCN1CCOCC1 | 2.9 |  | 
15 | CC(C)(C)OC(=O)N[C@@H](Cc1ccccc1)[C@@H](O)C[C@@H](Cc1ccccc1)C(=O)N[C@H](C(=O)NCc1ccccc1)c1ccccc1 | 5.8 |  | 
16 | CCC(C)[C@H](NC(=O)[C@H](Cc1ccccc1)C[C@H](O)[C@H](Cc1ccccc1)NC(=O)OC(C)(C)C)C(N)=O (some centres undefined) |  | 2.7 | 3 (≈ 1.58 µg/mL)
17 | CN(C)CCCNC(=O)[C@@H](NC(=O)[C@H](Cc1ccccc1)C[C@H](O)[C@H](Cc1ccccc1)NC(=O)OC(C)(C)C)c1ccccc1 | 26 |  | 
18 | CNCCNC(=O)[C@@H](NC(=O)[C@H](Cc1ccccc1)C[C@H](O)[C@H](Cc1ccccc1)NC(=O)OC(C)(C)C)C(C)C | 1.73 |  | 
19 | CCC(C)[C@H](NC(=O)[C@H](Cc1ccccc1)C[C@H](O)[C@H](Cc1ccccc1)NC(=O)OC(C)(C)C)C(=O)NCC(O)CO (some centres undefined) | 0.15 |  | 
20 | CC(C)C[C@@H](NC(=O)[C@H](Cc1ccccc1)C[C@H](O)[C@H](Cc1ccccc1)NC(=O)OC(C)(C)C)C(N)=O |  | 3100 | 
21 | CC(C)(C)OC(=O)N[C@@H](Cc1ccccc1)[C@@H](O)C[C@@H](Cc1ccccc1)C(=O)N[C@@H](Cc1ccccc1)C(N)=O |  | 29 | 
22 | CC(C)[C@H](NC(=O)[C@H](Cc1ccccc1)C[C@H](O)[C@H](Cc1ccccc1)NC(=O)OC(C)(C)C)C(=O)NCc1cccnc1 | 0.69 |  | 

Row | SMILES | IC50 [1] [nM] | IC50 [2] [nM] | MIC [3] [µM]
23 | CC(C)(C)OC(=O)N[C@@H](Cc1ccccc1)[C@@H](O)C[C@@H](Cc1ccccc1)C(=O)N[C@@H](CO)C(N)=O |  | 606 | 
24 | CC(C)[C@H](NC(=O)[C@H](Cc1ccccc1)C[C@H](O)[C@H](Cc1ccccc1)NC(=O)OC(C)(C)C)C(=O)NCc1nc2ccccc2[nH]1 | 0.2 |  | 
25 | CC(C)(C)OC(=O)N[C@@H](Cc1ccccc1)[C@@H](O)C[C@@H](Cc1ccccc1)C(=O)N[C@H](C(N)=O)c1ccccc1 |  | 0.9 | 1.5 (≈ 0.819 µg/mL)
26 | CC(C)[C@H](NC(=O)[C@H](Cc1ccccc1)C[C@H](O)[C@H](Cc1ccccc1)NC(=O)OC(C)(C)C)C(N)=O |  | 1.1 | 
27 | CC(C)[C@H](NC(=O)[C@H](Cc1ccccc1)C[C@H](O)[C@H](Cc1ccccc1)NC(=O)OC(C)(C)C)C(=O)NCCN | 0.46 |  | 
28 | CC(C)C[C@H](NC(=O)[C@H](Cc1ccccc1)C[C@H](O)[C@H](Cc1ccccc1)NC(=O)OC(C)(C)C)C(=O)NC(CO)Cc1ccccc1 (some centres undefined) | 1.5 |  | 
29 | CC[C@H](C)[C@H](NC(=O)[C@H](Cc1ccccc1)C[C@H](O)[C@H](Cc1ccccc1)NC(=O)OC(C)(C)C)C(=O)NC(=O)C(N)Cc1ccccc1 (some centres undefined) |  | 0.25 | 
30 | CC[C@H](C)[C@H](NC(=O)[C@H](Cc1ccccc1)C[C@H](O)[C@H](Cc1ccccc1)NC(=O)OC(C)(C)C)C(=O)NCc1nc2ccccc2[nH]1 | 0.06 |  | 0.2 (≈ 0.131 µg/mL)
31 | CC(C)(C)OC(=O)N[C@@H](Cc1ccccc1)[C@@H](O)C[C@@H](Cc1ccccc1)C(=O)N[C@H](C(=O)NCc1nc2ccccc2[nH]1)c1ccccc1 | 0.07 |  | 
32 | CCC(C)[C@H](NC(=O)[C@H](Cc1ccccc1)C[C@H](O)[C@H](Cc1ccccc1)NC(=O)OC(C)(C)C)C(=O)NCc1ccccc1 (some centres undefined) |  | 0.71 | 1.5 (≈ 0.924 µg/mL)
33 | CC(C)[C@H](NC(=O)[C@H](Cc1ccccc1)C[C@H](O)[C@H](Cc1ccccc1)NC(=O)OC(C)(C)C)C(=O)NCCCN(C)C |  | 3.4 | 
34 | CCC(C)[C@H](NC(=O)[C@H](Cc1ccccc1)C[C@H](O)[C@H](Cc1ccccc1)NC(=O)OC(C)(C)C)C(=O)NCc1ccccn1 (some centres undefined) | 1.3 |  | 0.78 (≈ 0.481 µg/mL)
35 | CC(C)C[C@H](NC(=O)[C@H](Cc1ccccc1)C[C@H](O)[C@H](Cc1ccccc1)NC(=O)OC(C)(C)C)C(=O)NCCO | 2.1 |  | 3 (≈ 1.71 µg/mL)
36 | CCN(CC)CC(O)CNC(=O)[C@@H](NC(=O)[C@H](Cc1ccccc1)C[C@H](O)[C@H](Cc1ccccc1)NC(=O)OC(C)(C)C)C(C)C (some centres undefined) | 6.3 |  | 
37 | CC(C)[C@H](NC(=O)[C@H](Cc1ccccc1)C[C@H](O)[C@H](Cc1ccccc1)NC(=O)OC(C)(C)C)C(=O)NCc1ccccc1 | 0.24 |  | 
38 | CC(C)(C)OC(=O)N[C@@H](Cc1ccccc1)[C@@H](O)C[C@@H](Cc1ccccc1)C(=O)NCC(N)=O |  | 550 | 
39 | C[C@H](NC(=O)[C@H](Cc1ccccc1)C[C@H](O)[C@H](Cc1ccccc1)NC(=O)OC(C)(C)C)C(N)=O |  | 7 | 6 (≈ 2.9 µg/mL)
40 | CC(C)C[C@H](NC(=O)[C@H](Cc1ccccc1)C[C@H](O)[C@H](Cc1ccccc1)NC(=O)OC(C)(C)C)C(N)=O |  | 10 | 
41 | CCC(C)[C@H](NC(=O)[C@H](Cc1ccccc1)C[C@H](O)[C@H](Cc1ccccc1)NC(=O)OC(C)(C)C)C(=O)NCCN(C)C (some centres undefined) | 7.1 |  | 
42 | CCC(C)[C@H](NC(=O)[C@H](Cc1ccccc1)C[C@H](O)[C@H](Cc1ccccc1)NC(=O)OC(C)(C)C)C(=O)NCCCN(C)C (some centres undefined) | 7.9 |  | 
43 | CCC(C)[C@H](NC(=O)[C@H](Cc1ccccc1)C[C@H](O)[C@H](Cc1ccccc1)NC(=O)OC(C)(C)C)C(=O)NCCO (some centres undefined) | 0.46 |  | 0.4 (≈ 0.228 µg/mL)
